Data: ChEMBL document CHEMBL3580655, “Identification of a Potent Inhibitor of CREB-Mediated Gene Transcription with Efficacious in Vivo Anticancer Activity” (J Med Chem, 2015)
Activity calls are given as the source filed them. The rule behind the calls is not given here.

Legend:
A549 = assay: Antiproliferative activity against human A549 cells assessed as inhibition of cell growth after 72 hrs by MTT assay; format: functional; conditions: A549, 72 h
Outline: (§1)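 Cells seeded, allowed to attach overnight, then exposed to a range of concentrations for 72 h. MTT 0.5 mg/mL in complete medium, 3 h at 37 °C, formazan dissolved in DMSO, absorbance 570 nm. Percent growth = 100×(treated−time-zero)/(medium control−time-zero). GI50 from nonlinear regression of the growth–concentration curve. Mean ± SD of at least two independent experiments in duplicate; highest concentration 100 μM.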

MDA-MB-468 = assay: Antiproliferative activity against human MDA-MB-468 cells assessed as inhibition of cell growth after 72 hrs by MTT assay; format: functional; conditions: MDA-MB-468, 72 h; outline: as §1
MDA-MB-231 = assay: Antiproliferative activity against human MDA-MB-231 cells assessed as inhibition of cell growth after 72 hrs by MTT assay; format: functional; conditions: MDA-MB-231, 72 h; outline: as §1
MCF7 = assay: Antiproliferative activity against human MCF7 cells assessed as inhibition of cell growth after 72 hrs by MTT assay; format: functional; conditions: MCF7, 72 h; outline: as §1
[1] = Inhibition of CREB-mediated gene transcription in human HEK293T cells transfected with pCRE-RLuc by renilla luciferase reporter assay; format: cell-based; conditions: HEK-293T
[2] = target: Cellular tumor antigen p53 (Homo sapiens) (UniProt P04637); assay: Inhibition of P53 (unknown origin) transfected in human HEK293T cells assessed as inhibition of forskolin-stimulated gene transcription after 30 mins by CRE-RLuc complementation assay; format: cell-based; conditions: HEK-293T
Outline: (§2)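 HEK 293T cells transfected with the relevant plasmid combinations (VP16-CREB: VP16 activation domain fused to full-length CREB; or p53), then exposed to a range of concentrations before Renilla luciferase measurement. Activity normalized to protein concentration, expressed as RLU/μg protein.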

[3] = target: Cellular tumor antigen p53 (Homo sapiens) (UniProt P04637); assay: Inhibition of P53 (unknown origin) transfected in human HEK293T cells assessed as inhibition of forskolin-stimulated gene transcription at > 1 uM after 30 mins by CRE-RLuc complementation assay; format: cell-based; conditions: HEK-293T; outline: as §2
HEK-293T = assay: Inhibition of CREB-mediated gene transcription in human HEK293T cells assessed as inhibition of forskolin-stimulated Nurr1/NR4A2 transcription at 1000 nM after 1 hr by qRT-PCT analysis; format: cell-based
Outline: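 HEK 293T cells exposed to a range of compound concentrations for 1 h, then DMSO or forskolin (10 μM) for 45 min. Nurr1/NR4A2 transcript level measured by qRT-PCR as relative mRNA.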

Cellular tumor antigen p53 (Homo sapiens), sequence (P04637 whole entry, looked up, the tested form may be a part): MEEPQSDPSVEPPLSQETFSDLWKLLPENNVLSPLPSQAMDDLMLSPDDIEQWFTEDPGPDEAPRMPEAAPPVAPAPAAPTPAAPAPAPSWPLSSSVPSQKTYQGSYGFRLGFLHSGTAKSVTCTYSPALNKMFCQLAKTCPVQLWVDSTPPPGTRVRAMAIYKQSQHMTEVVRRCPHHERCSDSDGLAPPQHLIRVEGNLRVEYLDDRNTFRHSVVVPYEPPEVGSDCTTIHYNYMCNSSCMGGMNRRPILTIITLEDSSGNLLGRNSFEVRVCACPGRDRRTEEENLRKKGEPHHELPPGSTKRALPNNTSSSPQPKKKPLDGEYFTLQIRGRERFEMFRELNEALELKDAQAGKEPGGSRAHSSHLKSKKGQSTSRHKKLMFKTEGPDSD

Compound | GI50 (A549) | GI50 (MDA-MB-468) | GI50 (MDA-MB-231) | GI50 (MCF7) | IC50 [1] | inhibition [2] | inhibition [3] | inhibition (HEK-293T)
NCCOc1cc2ccccc2cc1C(=O)NCCCOc1cc2ccccc2cc1C(=O)Nc1ccc(Cl)cc1O | 2170 nM | 1850 nM | 2710 nM | 1890 nM | 5230 nM | – | – | –
NCCCOc1cc2ccccc2cc1C(=O)NCCCOc1ccccc1C(=O)Nc1ccc(Cl)cc1O | 2440 nM | 1820 nM | 4610 nM | 2300 nM | 10000 nM | – | – | –
CNCCCOc1cc2ccccc2cc1C(=O)NCCCOc1cc2ccccc2cc1C(=O)Nc1ccc(Cl)cc1O | 260 nM | 200 nM | 260 nM | 1650 nM | 18500 nM | – | – | –
NCCCOc1cc2ccccc2cc1C(=O)NCCOc1cc2ccccc2cc1C(=O)Nc1ccc(Cl)cc1O | – | – | – | – | – | inactive | Active | –
NCCCOc1cc2ccccc2cc1C(=O)NCCCOc1cc2ccccc2cc1C(=O)Nc1ccc(Cl)cc1 | 950 nM | 1620 nM | 1000 nM | 1720 nM | 4690 nM | – | – | –
NCCCOc1cc2ccccc2cc1C(=O)NCCCOc1cc2ccccc2cc1C(=O)Nc1ccc(Cl)cc1O | 290 nM | 220 nM | 370 nM | 140 nM | – | – | – | Active
NCCCOc1ccccc1C(=O)NCCCOc1cc2ccccc2cc1C(=O)Nc1ccc(Cl)cc1O | 2320 nM | 2320 nM | 5820 nM | 2660 nM | 5300 nM | – | – | –
O=C(NCCCOc1cc2ccccc2cc1C(=O)Nc1ccc(Cl)cc1O)c1cc2ccccc2cc1OCCCO | 39200 nM | 10200 nM | 82700 nM | 29000 nM | 7300 nM | – | – | –
O=C(NCCCOc1cc2ccccc2cc1C(=O)Nc1ccc(Cl)cc1O)c1cc2ccccc2cc1OCCCN1CCOCC1 | > 100000 nM | 13700 nM | > 100000 nM | > 100000 nM | > 50000 nM | – | – | –
NCCOc1cc2ccccc2cc1C(=O)NCCOc1cc2ccccc2cc1C(=O)Nc1ccc(Cl)cc1O | 1160 nM | 250 nM | 1210 nM | 810 nM | 300 nM | – | – | –
